# Screening data: PubChem BioAssay, several laboratories
# FAS-TE inh = blocks the thioesterase domain of human fatty acid synthase. P49327. recombinant FAS-TE, OMFH fluorogenic substrate, fluorescence endpoint. AID 602261. 360,000 compounds, 0.67% hits. inhibition, % at 15 µM;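 active = compounds whose normalised, plate-corrected inhibition of enzyme fluorescence in the single-dose primary screen is 50% or more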;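 also: 0% = DMSO with enzyme and 100% = substrate without enzyme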
# CaV13 FRET inh = Disruptors of the CACNA1D IQ motif to Ca2+-dependent inactivation inhibitor domain association, primary screening, Förster resonance energy transfer in intact living … | HEK cells, CFP/YFP FRET ICDI-IQ, plate reader, 10 min; percent FRET-ratio fall versus neutral wells | inhibition, % at 12.3 µM | 340,000 compounds, 0.098% hits | AID 743397;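 active = mean replicate inhibition of at least 30% and at least 1% of replicates passing that level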;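 also: 0% = median of the neutral control wells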
# NRP1-CendR mod = alters CendR peptide binding to human NRP-1; 360,000 compounds, 0.85% hits; inhibition, % at 25 µM; FAM-RPARPAR peptide binding to NRP-1, fluorescence polarization; O14786;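 active = inhibition or corrected inhibition above about 18%, plus a signal ratio from 0.5 to 1.5, limit read from the data, passing the limit was not always enough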
# Target sequence (O14786 whole entry, looked up): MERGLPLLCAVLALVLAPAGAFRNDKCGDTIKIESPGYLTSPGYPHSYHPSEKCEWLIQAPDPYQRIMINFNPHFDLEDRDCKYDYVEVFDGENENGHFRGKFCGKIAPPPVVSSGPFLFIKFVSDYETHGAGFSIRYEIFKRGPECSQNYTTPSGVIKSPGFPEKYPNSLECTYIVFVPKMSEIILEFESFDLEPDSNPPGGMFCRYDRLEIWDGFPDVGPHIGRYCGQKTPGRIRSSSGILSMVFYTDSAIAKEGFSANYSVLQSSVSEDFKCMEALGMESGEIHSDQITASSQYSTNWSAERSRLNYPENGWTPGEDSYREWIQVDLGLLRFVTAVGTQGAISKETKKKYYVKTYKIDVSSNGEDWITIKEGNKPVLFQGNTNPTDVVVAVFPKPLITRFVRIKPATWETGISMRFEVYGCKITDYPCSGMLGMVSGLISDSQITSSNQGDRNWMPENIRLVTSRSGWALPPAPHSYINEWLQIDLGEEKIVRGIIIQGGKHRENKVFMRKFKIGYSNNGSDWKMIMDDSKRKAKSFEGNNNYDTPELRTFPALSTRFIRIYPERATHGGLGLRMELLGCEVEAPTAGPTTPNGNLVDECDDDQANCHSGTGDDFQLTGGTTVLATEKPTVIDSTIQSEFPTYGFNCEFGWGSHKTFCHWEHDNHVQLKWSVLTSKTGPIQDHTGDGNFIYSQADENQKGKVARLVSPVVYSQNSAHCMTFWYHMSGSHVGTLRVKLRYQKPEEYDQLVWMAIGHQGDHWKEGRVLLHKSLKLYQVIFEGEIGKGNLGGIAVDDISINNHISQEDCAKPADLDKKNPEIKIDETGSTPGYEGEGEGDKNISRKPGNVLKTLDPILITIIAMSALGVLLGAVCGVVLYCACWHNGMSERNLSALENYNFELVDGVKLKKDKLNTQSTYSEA
# Arrestin-AP2 inh = blocks beta-arrestin peptide binding to AP2 adaptin | FITC-arrestin peptide / GST-AP2 beads, flow cytometry; AP2 beta2 appendage carries R879A mutation | inhibition, % at 10 µM | 340,000 compounds, 0.31% hits;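 active = inhibition above a set limit, near 3 SD of compounds lacking own fluorescence, cut at about 54% in these data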;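 also: plate controls were DMSO wells for no effect and 5 µM unlabelled arrestin peptide for full effect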
#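 Test system: GST-tagged AP2 beta2-adaptin appendage (R879A) on 4 µm glutathione beads; also added: fluorescein-tagged arrestin peptide at 50 nM final; timing: 12 min plus 1 h, RT; signal: flow cytometry, FL1 (488/535 nm); read-out: percent drop in bead-associated FITC signal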
# ADAM10 inh = inhibitors of human ADAM10 | 370,000 compounds, 0.62% hits | inhibition, % at 7 µM | recombinant ADAM10, EDANS/DABCYL FRET peptide cleavage, 3 h | O14672 | AID 720582;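 active = inhibition above a per-campaign cutoff equal to the mean of compounds falling between control-based bounds plus 3 SD, cut at about 20% in these data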;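 also: 0% = DMSO wells while the 100% control is not disclosed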
# ADAM17 inh = inhibitors of human ADAM17 | P78536 | recombinant ADAM17, EDANS/DABCYL FRET peptide cleavage | inhibition, % at 6.95 µM | 370,000 compounds, 0.83% hits | AID 720648;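 active = inhibition above the mean of compounds lying between control limits plus 3 SD, set per campaign, cut at about 8.5% in these data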;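 also: 0% = DMSO-only wells as the low control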
# ADAM10 ctr = ADAM10 inhibition, counter-screen for ADAM17 exosite hits | shares compounds with ADAM17 inh | recombinant ADAM10, EDANS/DABCYL FRET peptide cleavage, 3 h | inhibition, % at 6.95 µM | 2,900 compounds, 47% hits | AID 743256;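 active = mean inhibition over the triplicate runs exceeds the activity threshold set in the earlier primary screen, cut at about 20% in these data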;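 also: 0% = DMSO wells and 100% = marimastat wells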
# ADAM17 confirm = human ADAM17 inhibition, confirmation; recombinant ADAM17, EDANS/DABCYL QFRET peptide cleavage; shares compounds with ADAM17 inh; AID 743257; 2,900 compounds, 65% hits; inhibition, % at 6.95 µM;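 active = mean inhibition across replicates above the hit cutoff set in the primary screen, cut at about 8.5% in these data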;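 also: 0% = DMSO wells and 100% = marimastat wells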
# Starred values were filed as active, the others as inactive; i = inactive; nt = not tested or not shown. Sampled rows, rich in hits. Any-hit rate of the full collection: about 2.9%.
SMILES,FAS-TE inh,CaV13 FRET inh,NRP1-CendR mod,Arrestin-AP2 inh,ADAM10 inh,ADAM17 inh,ADAM10 ctr,ADAM17 confirm
CCOC(=O)c1cc(OC(=O)c2ccccc2OC)n(-c2ccccc2)n1,-7,-6,-29,1,0,11*,11,12*
COc1cccc(-c2oc3c(c2C#CC2(N)CCCCC2)C(O)CCC3)c1 (centres undefined),-6,-10,3,nt,-23,-7,nt,nt
CCN1C(=O)[C@H]2[C@@H](c3ccc(-c4ccc(F)cc4)c(OC)c3)N3CCC[C@@]3(C(=O)OC)[C@H]2C1=O,13,-11,-8,21,-86,-20,nt,nt
Cc1cc(S(=O)(=O)NCc2ccccc2)ccc1OCC(=O)Nc1cccc([N+](=O)[O-])c1,37,-3,6,-3,18,8.7*,35*,22*
CC(C)(c1ccccc1)c1ccc(OCCn2cnc3ccccc3c2=O)cc1,33,-5,-2,-1,16,9.6*,27*,15*
Cc1ccc(NC(=S)N/N=C/c2ccc([N+](=O)[O-])s2)cc1,1,-6,-15,3,-3,11*,33*,19*
CS(=O)(=O)N[C@@H]1C[C@@H]2O[C@H](CO)CC[C@@H]2O[C@@H]1CCc1ccc(/C=C/c2ccccc2)cc1,nt,nt,nt,nt,0,0,nt,nt
Cc1ccc(-c2nn(Cc3ccccc3)cc2C(=O)N2CCN(c3ccccn3)CC2)cc1,8,-4,-4,3,-6,-10,nt,nt
CC(C)[C@H]1COCCS(=O)(=O)N1Cc1ccccc1-c1cccc2c1oc1ccccc12,39,-4,-2,-1,19,11*,9,7
O=C(/C=C/c1ccc(S(=O)(=O)NCc2ccco2)cc1)NCc1ccccc1Cl,13,-5,2,21,17,9.9*,0,4
CCCCC(Sc1nc(N)c(NC(=O)c2ccc(OC)cc2)c(=O)[nH]1)C(=O)O (centres undefined),-4,-2,2,-8,-1,-1,nt,nt
CCN(CC)S(=O)(=O)c1ccc2c(c1)nc(CCC(=O)Nc1ccc3c(c1)OCO3)n2CC,-2,-6,-2,-16,2,8.9*,-1,3
C=CCN1C(=O)c2ccc(C(=O)N(CCC)CC(=O)Nc3ccccc3C)cc2C1=O,-4,-2,0,30,-3,-2,nt,nt
CSc1ccccc1NC(=O)COC(=O)c1ccccc1Cc1ccccc1,40,-19,7,18,6,4,nt,nt
O=C(COc1cccc(Cl)c1)Nc1ccccc1N1CCCCC1,24,-2,5,-13,-19,-3,nt,nt
COc1ccccc1CNS(=O)(=O)c1ccc(-n2cnnn2)c(C)c1,-3,-5,1,1,-3,-4,nt,nt
Cc1onc(-c2ccccc2)c1C(=O)N1CCC(C)(C(=O)O)C1 (centres undefined),-8,-10,-9,nt,-1,-3,nt,nt
COC(=O)c1cccc(Cn2c(Cl)c(/C=N/Nc3ccccc3C)sc2=O)c1,26,-12,-14,6,14,9.5*,20,12*
Cc1ccc(-n2c(COc3ccccc3)nnc2SCC(=O)Nc2ccccc2-c2ccccc2)cc1,nt,nt,nt,nt,16,8.9*,32*,16*
Cc1ccccc1NC(=O)OCCCN1C(=O)CCC12CCC(C)CC2 (centres undefined),nt,nt,nt,nt,-3,-2,nt,nt
CCn1c(SCC(=O)Nc2ccc(NC(=O)c3ccco3)cc2)nnc1-c1cccs1,-5,nt,0,-7,9,8.8*,10,4
OC(c1ccccc1)c1ncc(-c2ccc(Cl)cc2)[nH]1 (centres undefined),-3,-10,0,nt,0,4,nt,nt
O=C(CCl)N1CCN(S(=O)(=O)Cc2ccccc2)CC1,-3,-2,-1,0,-8,-3,nt,nt
C[C@@H]1CC=C[C@@H]2[C@H]1C(=O)N(Cc1ccccc1)[C@H]2c1cccc(Br)c1,27,-6,9,22,2,8.6*,16,10*
Cc1ccc(OCCC(=O)OCC(=O)NC(=O)NC2CCCCC2)cc1,4,-5,8,5,-11,9.0*,30*,14*
SMILES,FAS-TE inh,CaV13 FRET inh,NRP1-CendR mod,Arrestin-AP2 inh,ADAM10 inh,ADAM17 inh,ADAM10 ctr,ADAM17 confirm
CCOc1cc(N2CCOCC2)c(OCC)cc1NC(=O)CN1C(=O)NC2(CCc3ccccc32)C1=O (centres undefined),-3,-4,-7,-2,10,8.8*,5,4
COC(=O)COc1ccc(S(=O)(=O)NC2CCCCCC2)cc1,-5,nt,0,8,5,-3,nt,nt
COC(=O)C1=C(C)N(Cc2ccccc2C(F)(F)F)C(=NCc2cccc(C(F)(F)F)c2)NC1c1cccc(Cl)c1 (centres undefined),nt,-6,nt,nt,1,1,nt,nt
CC(=O)N1c2ccc(C)cc2Sc2c1ccc1ccccc21,25,-10,11,-5,18,12*,16,9.0*
CCN(CC(=O)Nc1c(F)cccc1F)C(=O)c1csc2c1CCCC2,-1,-7,7,24,-12,0,nt,nt
O=C(CCC(=O)OCC(=O)c1ccccc1)Nc1cccc2cccnc12,-6,-4,2,7,18,8.7*,0,1
O=C1NC[C@@H](CCCCN2CCN(CCc3ccccc3)C(=O)C2=O)N(CCC2CCCCC2)C1=O,-1,-6,-16,nt,2,3,nt,nt
COc1cccc(-c2cnc3c(NC=O)cc(-c4ccccc4)cn23)c1,20,-6,-13,nt,-25,-9,nt,nt
COC(=O)c1c(NC(=O)c2ccc([N+](=O)[O-])o2)sc2c1CCN(C(C)C)C2,8,-6,-3,10,-18,1,nt,nt
O=C(N/N=C/c1cccs1)C1CC(=O)N(c2ccccc2)C1 (centres undefined),-6,-5,-11,-7,2,-4,nt,nt
C=CC[C@@H](CC(=O)N[C@H](CO)Cc1ccccc1)C(=O)N[C@H](COC(=O)[C@@H](CC=C)CC(=O)OC(C)(C)C)Cc1ccccc1,8,-8,-9,0,10,9.6*,19,8
